According to ChEMBL document CHEMBL1136055, “3-Heteroaryl-2-pyridones: benzodiazepine site ligands with functional delectivity for alpha 2/alpha 3-subtypes of human GABA(A) receptor-ion channels” (J Med Chem, 2002):

Experiments:
[1] = target: T1, GABA-A receptor; alpha-2/beta-3/gamma-2 (Homo sapiens, UniProt P18507+P28472+P47869); test: Displacement of [3H]Ro-151788 from human Gamma-aminobutyric acid A receptor alpha-2-beta-3-gamma-2 stably expressed in L(tk-) cells; assay type: cell-based
T1 sequence (P18507 whole entry): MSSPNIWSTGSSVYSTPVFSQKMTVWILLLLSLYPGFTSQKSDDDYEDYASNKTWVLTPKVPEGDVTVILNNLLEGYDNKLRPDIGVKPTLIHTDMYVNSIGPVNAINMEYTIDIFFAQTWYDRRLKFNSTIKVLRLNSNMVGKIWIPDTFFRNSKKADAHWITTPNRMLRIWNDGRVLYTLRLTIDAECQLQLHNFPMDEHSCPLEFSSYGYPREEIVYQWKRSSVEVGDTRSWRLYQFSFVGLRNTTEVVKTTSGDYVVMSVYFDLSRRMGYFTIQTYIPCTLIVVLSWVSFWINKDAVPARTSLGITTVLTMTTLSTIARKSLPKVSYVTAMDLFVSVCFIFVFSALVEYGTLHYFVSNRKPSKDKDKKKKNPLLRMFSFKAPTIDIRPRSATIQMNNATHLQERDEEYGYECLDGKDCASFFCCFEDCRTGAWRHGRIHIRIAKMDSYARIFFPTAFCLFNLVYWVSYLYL
T1 sequence (P28472 whole entry): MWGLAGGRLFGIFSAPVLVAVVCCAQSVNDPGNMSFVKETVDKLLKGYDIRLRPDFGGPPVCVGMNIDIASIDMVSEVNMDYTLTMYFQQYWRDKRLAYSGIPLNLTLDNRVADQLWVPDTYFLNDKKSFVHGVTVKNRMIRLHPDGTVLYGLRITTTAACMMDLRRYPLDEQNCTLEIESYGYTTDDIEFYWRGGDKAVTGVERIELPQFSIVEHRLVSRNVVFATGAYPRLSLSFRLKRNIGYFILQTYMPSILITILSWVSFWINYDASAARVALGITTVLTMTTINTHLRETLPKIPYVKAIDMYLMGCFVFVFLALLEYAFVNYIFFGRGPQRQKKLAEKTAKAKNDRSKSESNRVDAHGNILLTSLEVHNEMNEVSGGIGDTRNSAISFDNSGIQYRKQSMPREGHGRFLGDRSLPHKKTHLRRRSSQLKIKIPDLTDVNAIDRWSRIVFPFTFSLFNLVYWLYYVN
T1 sequence (P47869 whole entry): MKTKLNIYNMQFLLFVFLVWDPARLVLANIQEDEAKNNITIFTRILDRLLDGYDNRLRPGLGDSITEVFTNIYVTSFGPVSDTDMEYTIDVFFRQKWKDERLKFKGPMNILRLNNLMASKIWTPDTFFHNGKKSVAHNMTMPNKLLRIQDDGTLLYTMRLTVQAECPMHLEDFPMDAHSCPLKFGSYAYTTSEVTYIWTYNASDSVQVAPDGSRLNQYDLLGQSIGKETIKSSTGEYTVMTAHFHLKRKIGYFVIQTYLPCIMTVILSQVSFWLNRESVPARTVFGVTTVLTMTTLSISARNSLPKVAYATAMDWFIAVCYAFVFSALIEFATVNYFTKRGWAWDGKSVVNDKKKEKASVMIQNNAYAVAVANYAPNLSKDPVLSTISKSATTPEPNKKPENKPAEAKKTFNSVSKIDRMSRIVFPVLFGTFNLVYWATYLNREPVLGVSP
Method in brief: (§1)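 Competition binding against [3H]Ro15-1788 on cloned human α1/α2/α3/α5 β3γ2S receptors stably expressed in L(tk-) cells. Six to eight test concentrations spaced in half-log steps. Ki given as mean (SEM), n = 3-5, reported to two significant figures.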

[2] = target: T2, GABA-A receptor; alpha-3/beta-3/gamma-2 (Homo sapiens, UniProt P18507+P28472+P34903); test: Binding affinity by displacement of [3H]Ro-151788 from recombinant human gamma-aminobutyric-acid A receptor alpha3,beta3,gamma2 stably expressed in L cells; assay type: cell-based; method in brief: as §1
T2 sequence (P18507 whole entry): T1 sequence (P18507 whole entry)
T2 sequence (P28472 whole entry): T1 sequence (P28472 whole entry)
T2 sequence (P34903 whole entry): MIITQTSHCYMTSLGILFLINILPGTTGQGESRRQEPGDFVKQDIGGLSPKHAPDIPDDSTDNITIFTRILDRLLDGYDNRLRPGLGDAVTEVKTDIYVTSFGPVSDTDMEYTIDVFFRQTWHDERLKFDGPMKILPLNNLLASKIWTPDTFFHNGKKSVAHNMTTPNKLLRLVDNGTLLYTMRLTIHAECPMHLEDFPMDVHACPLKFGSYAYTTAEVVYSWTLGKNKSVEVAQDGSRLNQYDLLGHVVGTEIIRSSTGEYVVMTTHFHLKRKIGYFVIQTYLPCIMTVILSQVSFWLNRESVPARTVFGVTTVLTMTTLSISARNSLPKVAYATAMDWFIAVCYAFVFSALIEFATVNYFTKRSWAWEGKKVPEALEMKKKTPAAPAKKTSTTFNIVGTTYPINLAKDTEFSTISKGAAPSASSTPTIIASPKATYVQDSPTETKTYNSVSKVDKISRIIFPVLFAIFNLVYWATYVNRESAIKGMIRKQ

[3] = target: T3, GABA-A receptor; alpha-1/beta-3/gamma-2 (Homo sapiens, UniProt P14867+P18507+P28472); test: Inhibition of [3H]Ro-151788 binding to human GABA A receptor (alpha-1-beta-3-gamma-2) stably expressed in L(tk-) cells.; assay type: cell-based
T3 sequence (P14867 whole entry): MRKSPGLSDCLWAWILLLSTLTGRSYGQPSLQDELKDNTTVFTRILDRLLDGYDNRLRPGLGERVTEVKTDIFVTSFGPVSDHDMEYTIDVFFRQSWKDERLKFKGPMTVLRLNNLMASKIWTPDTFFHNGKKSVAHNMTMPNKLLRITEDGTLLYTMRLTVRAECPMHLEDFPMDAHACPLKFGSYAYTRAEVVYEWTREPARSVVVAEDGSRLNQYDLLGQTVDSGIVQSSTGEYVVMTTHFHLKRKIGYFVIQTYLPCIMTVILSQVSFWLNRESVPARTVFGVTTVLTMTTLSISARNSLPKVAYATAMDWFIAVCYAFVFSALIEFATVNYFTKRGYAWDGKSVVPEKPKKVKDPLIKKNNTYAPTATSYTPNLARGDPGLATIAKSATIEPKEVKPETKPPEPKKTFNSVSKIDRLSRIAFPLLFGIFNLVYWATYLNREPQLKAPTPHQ
T3 sequence (P18507 whole entry): T1 sequence (P18507 whole entry)
T3 sequence (P28472 whole entry): T1 sequence (P28472 whole entry)

[4] = target: T4, GABA-A receptor; alpha-5/beta-3/gamma-2 (Homo sapiens, UniProt P18507+P28472+P31644); test: Inhibition of [3H]Ro-151788 binding to human GABA A receptor (alpha-5-beta-3-gamma-2) stably expressed in L(tk-) cells.; assay type: cell-based; method in brief: as §1
T4 sequence (P18507 whole entry): T1 sequence (P18507 whole entry)
T4 sequence (P28472 whole entry): T1 sequence (P28472 whole entry)
T4 sequence (P31644 whole entry): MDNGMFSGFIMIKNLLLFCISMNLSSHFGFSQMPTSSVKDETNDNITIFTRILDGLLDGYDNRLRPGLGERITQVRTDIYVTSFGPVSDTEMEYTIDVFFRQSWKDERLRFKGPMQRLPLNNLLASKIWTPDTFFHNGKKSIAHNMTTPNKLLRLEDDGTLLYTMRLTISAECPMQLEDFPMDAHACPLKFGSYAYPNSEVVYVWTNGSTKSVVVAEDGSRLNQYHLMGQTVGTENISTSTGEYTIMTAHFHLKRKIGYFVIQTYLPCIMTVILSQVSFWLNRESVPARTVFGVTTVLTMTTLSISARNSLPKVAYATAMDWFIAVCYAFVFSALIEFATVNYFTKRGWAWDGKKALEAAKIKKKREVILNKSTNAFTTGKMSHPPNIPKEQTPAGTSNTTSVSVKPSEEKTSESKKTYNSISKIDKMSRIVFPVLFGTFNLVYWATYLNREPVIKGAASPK

[5] = target: GABA-A receptor; alpha-1/beta-3/gamma-2 (Homo sapiens) (UniProt P14867+P18507+P28472); test: Modulatory effect on coapplication with GABA at human Gamma-aminobutyric acid A receptor alpha-1-beta-3-gamma-2 in Xenopus oocyte.
Method in brief: (§2)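 Two-electrode voltage clamp of Xenopus oocytes transiently expressing human α1, α2 or α3 β3γ2S receptors. Test compound is co-applied with GABA at its EC20 (GABA range 4-30 µM). Result is the % change in GABA current, mean (SEM), n = 3-7, at the stated test compound concentration (µM).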

[6] = target: GABA-A receptor; alpha-3/beta-3/gamma-2 (Homo sapiens) (UniProt P18507+P28472+P34903); test: Modulatory effect on coapplication with GABA at human Gamma-aminobutyric acid A receptor alpha-3-beta-3-gamma-2 in Xenopus oocytes.; assay type: cell-based; settings: Oocyte; method in brief: as §2
[7] = target: T4, GABA-A receptor; alpha-5/beta-3/gamma-2; test: Displacement of [3H]Ro-151788 from human GABA-A receptor alpha-5-beta-3-gamma-2 subunits expressed in L(tk-) cells; assay type: cell-based; method in brief: as §1
[8] = target: T1, GABA-A receptor; alpha-2/beta-3/gamma-2; test: Displacement of [3H]Ro-151788 from human GABA-A receptor alpha-2-beta-3-gamma-2 subunits expressed in L(tk-) cells; assay type: cell-based; method in brief: as §1
[9] = target: T3, GABA-A receptor; alpha-1/beta-3/gamma-2; test: Displacement of [3H]Ro-151788 from human GABA-A receptor alpha-1-beta-3-gamma-2 subunits expressed in L(tk-) cells; assay type: cell-based; method in brief: as §1
[10] = target: GABA-A receptor; alpha-2/beta-3/gamma-2 (Homo sapiens) (UniProt P18507+P28472+P47869); test: Modulatory effect on coapplication with GABA at human Gamma-aminobutyric acid A receptor alpha-2-beta-3-gamma-2 expressed inXenopus oocytes; assay type: cell-based; settings: Oocyte; method in brief: as §2

Compound	Ki [1] [nM]	Ki [2] [nM]	Ki [3] [nM]	Ki [4] [nM]	percent modulation of GABA EC20 response [5] [%]	percent modulation of GABA EC20 response [6] [%]	Ki [7] [nM]	Ki [8] [nM]	Ki [9] [nM]	percent modulation of GABA EC20 response [10] [%]
COc1ccc(-c2cc(C#N)c(OC)nc2-c2ccc(N(C)C)cc2)cc1	> 30000	> 30000	> 30000	> 667	–	–	–	–	–	–
COC(=O)c1cc(-c2ccc(OC)cc2)c(-c2ccccn2)n(C)c1=O	> 667	510	> 3000	> 667	–	–	–	–	–	–
Cc1csc(-c2cc(-c3ccncc3)c(-c3ccncc3)n(C)c2=O)n1	–	6.7	–	–	-23	-4	270	20	24	–
COc1ccc(-c2cc(-c3nc(C)ns3)c(=O)n(C)c2-c2ccncc2)cc1	42	25	90	> 667	117	138	–	–	–	97
COC(=O)c1cc(-c2ccc(OC)cc2)c(-c2cccnc2)n(C)c1=O	76	73	–	> 667	–	–	–	–	680	–
COc1ccc(-c2cc(-c3nccs3)c(=O)n(C)c2-c2ccncc2)cc1	37	6.2	45	–	56	32	> 1000	–	–	67
COc1ccc(-c2cc(-c3noc(C)n3)c(=O)n(C)c2-c2ccncc2)cc1	1100	320	260	–	111	81	1300	–	–	–
COc1ccc(-c2cc(-c3ccsc3)c(=O)n(C)c2-c2ccncc2)cc1	51	12	39	450	–	18	–	–	–	–
Cc1csc(-c2cc(-c3ccc(F)cc3)c(-c3ccncc3)n(C)c2=O)n1	8	3.5	13	380	57	41	–	–	–	–
COC(=O)c1cc(-c2ccccc2)c(-c2ccccc2)n(C)c1=O	–	270	520	–	–	–	–	–	–	–
COc1ccc(-c2cc(-c3cc(C)cs3)c(=O)n(C)c2-c2ccncc2)cc1	–	23	41	–	–	–	340	38	–	–
COc1ccc(-c2cc(-c3nc(C)cs3)c(=O)n(C)c2-c2cccnc2)cc1	5	3.8	12.8	> 667	78	77	–	–	–	–
COC(=O)c1cc(-c2ccc(OC)cc2)c(-c2ccccc2)n(C)c1=O	340	210	–	393	–	–	–	–	625	–
COc1ccc(-c2cc(-c3nc(C4CC4)cs3)c(=O)n(C)c2-c2ccncc2)cc1	24	12	31	> 1000	29	35	–	–	–	–
COc1ccc(-c2cc(-c3noc(C4CC4)n3)c(=O)n(C)c2-c2ccncc2)cc1	240	60	310	–	120	150	–	–	–	142
COc1ccc(-c2cc(-c3ccccc3)c(=O)n(C)c2-c2ccncc2)cc1	130	24	83	> 1000	45	63	–	–	–	–
COc1ccc(-c2cc(-c3ncc(C)s3)c(=O)n(C)c2-c2ccncc2)cc1	380	250	330	> 1000	–	–	–	–	–	–
COC(=O)c1cc(-c2ccccc2)c(-c2ccc(N(C)C)cc2)n(C)c1=O	470	270	630	> 667	–	–	–	–	–	–
COC(=O)c1cc(-c2ccc(OC)cc2)c(-c2ccncc2)n(C)c1=O	320	79	1020	390	3	-25	–	–	–	8
